# Data taken from ChEMBL document CHEMBL1123290, “Synthesis, antimalarial activity, and quantitative structure-activity relationships of tebuquine and a series of related 5-[(7-chloro-4-quinolinyl)amino]-3-[(alkylamino)methyl] [1,1'-biphenyl]-2-ols and N omega-oxides” (1986).
# Key:
# Assay type in all cases: functional
# Plasmodium berghei [1] = assay: Change in mean survival time for control (average 6.2 days) versus treated mice (Mus musculus) 72 hrs after 5 mg/kg subcutaneous dose
# Plasmodium berghei [2] = assay: Change in mean survival time for control (average 6.2 days) versus treated mice (Mus musculus) 72 hrs after 640 mg/kg subcutaneous dose
# Plasmodium berghei [3] = assay: Change in mean survival time for control (average of 6.2 days) versus treated mice (Mus musculus) 72 hrs after 80 mg/kg subcutaneous dose
# Plasmodium berghei [4] = assay: (§1) Change in mean survival time for control (average 6.2 days) versus treated mice (Mus musculus) 72 hrs after […] subcutaneous dose
# Plasmodium berghei [5] = assay: Change in mean survival time for control (average 6.2 days) versus treated mice (Mus musculus) 72 hrs after 10 mg/kg subcutaneous dose
# Plasmodium berghei [6] = assay: Change in mean survival time for control (average 6.2 days) versus treated mice (Mus musculus) 72 hrs after 160 mg/kg subcutaneous dose
# Plasmodium berghei [7] = assay: Change in mean survival time for control (average 6.2 days) versus treated mice (Mus musculus) 72 hrs after […] subcutaneous dose
# Plasmodium berghei [8] = assay: Change in mean survival time for control (average 6.2 days) versus treated mice (Mus musculus) 72 hrs after 20 mg/kg subcutaneous dose
# Plasmodium berghei [9] = assay: Change in mean survival time for control (average 6.2 days) versus treated mice (Mus musculus) 72 hrs after 320 mg/kg subcutaneous dose
# Plasmodium berghei [10] = assay: Difference in mean survival time in mice (Mus musculus) (control = 6.2 days) after single 40mg/kg subcutaneous dose 72hr post infection
# Plasmodium berghei [11] = assay: Antimalarial activity as 60-day survivors in Plasmodium berghei infected mice (Mus musculus) after single 160mg/kg subcutaneous dose 72 hr post infection
# Outline: (§2)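 Mice were infected with a normal drug-sensitive Plasmodium berghei strain. At 72 h postinfection each received one subcutaneous dose of compound dissolved or suspended in peanut oil, in five-mouse groups per dose. The read-out was the number of mice alive at 60 days postinfection, which were scored as cured.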
# Plasmodium berghei [12] = assay: Antimalarial activity as 60-day survivors in infected mice (Mus musculus) after single 320mg/kg subcutaneous dose 72 hr post infection; outline: as §2
# Mus musculus [13] = assay: Antimalarial activity, administered as a single subcutaneous dose of 40 mg/kg, 72 hrs post infection measured as number of mice (Mus musculus) surviving at 60 days post infection; outline: as §2
# Mus musculus [14] = assay: Antimalarial activity, administered as a single subcutaneous dose of 640 mg/kg, 72 hrs post infection measured as number of mice (Mus musculus) surviving at 60 days post infection; outline: as §2
# Mus musculus [15] = assay: Antimalarial activity, administered as a single subcutaneous dose of 80 mg/kg, 72 hrs post infection measured as number of mice (Mus musculus) surviving at 60 days post infection; outline: as §2
# Plasmodium berghei [16] = assay: Antimalarial activity in primary screen
# Plasmodium berghei [17] = assay: Change in mean survival time for control (average 6.2 days) versus treated mice (Mus musculus) after 160 mg/kg subcutaneous dose
# Plasmodium berghei [18] = assay: Change in mean survival time for control (average 6.2 days) versus treated mice (Mus musculus) after 20 mg/kg subcutaneous dose
# Plasmodium berghei [19] = assay: Change in mean survival time for control (average 6.2 days) versus treated mice (Mus musculus) after 320 mg/kg subcutaneous dose
# Plasmodium berghei [20] = assay: Change in mean survival time for control (average 6.2 days) versus treated mice (Mus musculus) after 40 mg/kg subcutaneous dose
# Plasmodium berghei [21] = assay: Change in mean survival time in control (average 6.2 days) versus treated mice (Mus musculus) after 80 mg/kg subcutaneous dose
# Plasmodium berghei [22] = assay: as §1; remark: listed apart in the source
# Plasmodium berghei [23] = assay: Antimalarial activity as 60-day survivors in infected mice (Mus musculus) after single 20 mg/kg subcutaneous dose 72hr post infection; outline: as §2
SMILES,Delta MST (Plasmodium berghei [1]) [days],Delta MST (Plasmodium berghei [2]),Delta MST (Plasmodium berghei [3]) [days],Delta MST (Plasmodium berghei [4]) [days],Delta MST (Plasmodium berghei [5]) [days],Delta MST (Plasmodium berghei [6]) [days],Delta MST (Plasmodium berghei [7]) [days],Delta MST (Plasmodium berghei [8]) [days],Delta MST (Plasmodium berghei [9]) [days],Delta MST (Plasmodium berghei [10]) [days],No. of mice cured (Plasmodium berghei [11]),No. of mice cured (Plasmodium berghei [12]),No. of mice cured (Mus musculus [13]),No. of mice cured (Mus musculus [14]),No. of mice cured (Mus musculus [15]),ED30 (Plasmodium berghei [16]) [mg/kg],also measured
CCCN(CCC)Cc1cc(Nc2ccnc3cc(Cl)ccc23)cc(-c2ccc(Cl)cc2)c1O,3.8,18.1 days,27.6,0.4,6.8,26.6,0.8,11.2,29.6,24.4,2,4,1,3,3,,
CCN(CC)Cc1cc(Nc2cc[n+]([O-])c3cc(Cl)ccc23)cc(-c2cc(OC)ccc2OC)c1O,,,,,,,,,,,,,,1,,2450,Delta MST (Plasmodium berghei [17]): 6 days; Delta MST (Plasmodium berghei [18]): 0.6 days; Delta MST (Plasmodium berghei [19]): 7.8 days; Delta MST (Plasmodium berghei [20]): 2.6 days; Delta MST (Plasmodium berghei [21]): 2 days; Delta MST (Plasmodium berghei [22]): 27.1 days
CCN(CC)Cc1cc(Nc2ccnc3cc(Cl)ccc23)cc(-c2ccncc2)c1O,1.9,25 days,11.5,-0.1,2.1,21.7,0.5,5.5,21.2,9.3,1,1,,2,1,89,
CCN(CC)Cc1cc(Nc2ccnc3cc(Cl)ccc23)cc(-c2ccccc2C(F)(F)F)c1O,1.1,20.7 days,25.5,0.3,3.1,,-0.3,12.5,30.7,18.5,5,4,1,4,1,34.7,
CCCCN(CCCC)Cc1cc(Nc2ccnc3cc(Cl)ccc23)cc(-c2ccc(Cl)cc2)c1O,0.2,34.4 days,12.6,0.4,2,17,0.2,4.6,24,8.2,,,,3,,,
CCN(CC)Cc1cc(Nc2ccnc3cc(Cl)ccc23)cc(-c2ccc(O)cc2)c1O,,4.1 days,4.8,,,6.8,,-0.2,3.8,0.8,,2,,1,,320,
CCN(CC)Cc1cc(Nc2ccnc3cc(Cl)ccc23)cc(-c2ccccc2Cl)c1O,4.7,,,0.7,14.7,41.9,0.3,17.2,41.9,,4,4,5,5,5,15.3,No. of mice cured (Plasmodium berghei [23]): 2
CCN(CC)Cc1cc(Nc2ccnc3cc(Cl)ccc23)cc(-c2cccc3ccccc23)c1O,-0.3,8.1 days,5.8,0.1,0.7,6.6,-0.1,0.3,11.2,2.3,,1,,2,,4200,
Oc1c(CN2CCCC2)cc(Nc2ccnc3cc(Cl)ccc23)cc1-c1ccc(Cl)c(Cl)c1,,33.9 days,30.2,-0.1,0.1,,-0.1,8.3,25.9,18.5,4,3,,3,1,,
CCN(CC)Cc1cc(Nc2ccnc3cc(Cl)ccc23)cc(-c2cc(OC)ccc2OC)c1O,,8.6 days,3.6,,,4,,0,8.8,3.8,,,,,,9680,
CC(C)(C)NCc1cc(Nc2ccnc3cc(Cl)ccc23)cc(-c2ccc(Cl)c(Cl)c2)c1O,6.1,16.4 days,30.4,0.7,9.7,13.4,0.1,10.5,14.4,27.4,4,3,2,4,4,,No. of mice cured (Plasmodium berghei [23]): 1
CCN(CC)Cc1cc(Nc2ccnc3cc(Cl)ccc23)cc(-c2c(F)cccc2F)c1O,7.9,36.8 days,24.1,0.1,8.3,,2.7,12.2,,16.9,5,5,1,4,2,23.7,No. of mice cured (Plasmodium berghei [23]): 1
CCN(CC)Cc1cc(Nc2ccnc3cc(Cl)ccc23)cc(-c2ccc(SC)cc2)c1O,0.5,13.6 days,10,0.5,1.3,19.2,0.1,6.7,25.3,9.1,,2,,4,,151,
CCN(CC)Cc1cc(Nc2ccnc3cc(Cl)ccc23)cc(-c2ccc(C)cc2)c1O,0.4,20.5 days,6.5,0.4,1.6,9.7,0.4,3.3,14.5,4.5,,,,,,1530,
CCN(CC)Cc1cc(Nc2ccnc3cc(Cl)ccc23)cc(-c2ccccn2)c1O,,25.3 days,7.8,,,11.2,,2.6,15.8,3.8,,3,,3,,160,
CCN(CC)Cc1cc(Nc2cc[n+]([O-])c3cc(Cl)ccc23)cc(-c2cccc3ccccc23)c1O,,,,,,,,,,,,,,1,,14400,Delta MST (Plasmodium berghei [17]): 6.4 days; Delta MST (Plasmodium berghei [18]): 0 days; Delta MST (Plasmodium berghei [19]): 1.6 days; Delta MST (Plasmodium berghei [20]): 0.4 days; Delta MST (Plasmodium berghei [21]): 3 days; Delta MST (Plasmodium berghei [22]): 12.9 days
CCN(CC)Cc1cc(Nc2ccnc3cc(Cl)ccc23)cc(-c2ccc(OC)c(OC)c2)c1O,,13.1,5.4,,,8.6,,1.2,12,3.8,,,,1,,927,
CN(C)Cc1cc(Nc2ccnc3cc(Cl)ccc23)cc(-c2ccc(Cl)cc2)c1O,14.2,18.7 days,45.4,1.2,20.4,,6,36.8,14.4,18.8,5,1,4,1,4,6.2,No. of mice cured (Plasmodium berghei [23]): 3
